We go through four molecules from article PMC3611965 (Nuclear medicine and biology, 2012).

Where “and” joins values, the source holds several entries; their conditions need not be identical. Equal entries are not always repeated. Where two headings read alike, the source gives them in different places.

Data set [1] relates to FAAH. The note with it: rats; ref [25]; cited from earlier work.
For data set [2] the following is noted: rats; ref [20],[21]; cited from earlier work.
The subject of data set [3] is FAAH relative to other serine hydrolases. Particulars: competitive ABPP; ref [20],[21]; cited from earlier work.
Data set [4] concerns the target T1, FAAH (Rattus norvegicus, UniProt P97612).
T1 sequence (P97612 1-579): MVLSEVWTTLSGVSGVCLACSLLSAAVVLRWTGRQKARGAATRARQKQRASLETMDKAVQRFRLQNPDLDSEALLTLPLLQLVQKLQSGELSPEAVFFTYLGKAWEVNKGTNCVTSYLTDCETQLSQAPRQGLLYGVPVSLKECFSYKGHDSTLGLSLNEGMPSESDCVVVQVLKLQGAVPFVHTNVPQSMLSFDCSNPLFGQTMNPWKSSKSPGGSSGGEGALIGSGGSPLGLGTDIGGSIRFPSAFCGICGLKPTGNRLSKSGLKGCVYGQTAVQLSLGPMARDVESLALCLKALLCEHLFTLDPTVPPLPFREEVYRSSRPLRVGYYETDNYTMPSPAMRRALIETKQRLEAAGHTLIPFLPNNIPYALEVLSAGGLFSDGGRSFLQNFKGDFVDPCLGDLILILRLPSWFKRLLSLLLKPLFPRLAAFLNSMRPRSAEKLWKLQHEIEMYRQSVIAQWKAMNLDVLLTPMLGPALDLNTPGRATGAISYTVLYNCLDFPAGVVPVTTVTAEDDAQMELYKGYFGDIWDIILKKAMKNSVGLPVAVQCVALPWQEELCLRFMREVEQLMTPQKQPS
Particulars: cited from earlier work.

For data set [5], the target named is T1, FAAH. Put plainly: dynamic PET imaging in rats, baseline and blocked. The data set is classed as in vivo. In a few lines: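 Male Sprague–Dawley rats (345±28 g) with jugular vein cannulas, held under ~2% isoflurane/O2 with respiration kept at 45–65 breaths/min and heat-lamp warming. The 18F-labelled test compound was given IV via tail vein (1.5462±0.4130 mCi) and brain scanned dynamically for 90 min in 16 frames. Blocked rats received an FAAH inhibitor 1 mg/kg p.o. 1 h before. Blood and plasma were sampled at 1–90 min. Images were atlas-registered for TACs and SUV.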

Data set [6] addresses T1, FAAH. The data set is described as follows: brain biodistribution of [18F]PF-9811 in rats, baseline and blocked. The data set is classed as in vivo. The note with it: for SUV±standard deviation, Bone: N=2; for SUV±standard deviation, Blood / SUV±standard deviation, Brain stem / SUV±standard deviation, Cerebellum / SUV±standard deviation, Cortex / SUV±standard deviation, Hippocampus / SUV±standard deviation, Hypothalamus / SUV±standard deviation, Liver / SUV±standard deviation, Rest of brain / SUV±standard deviation, Striatum / SUV±standard deviation, Thalamus: N=4.

A further data set can be described thus: log P7.4 measurement. The data set is classed as physicochemical. The note with it: n-octanol/DPBS pH 7.4; measured in quadruplicate. In outline: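 18F-labelled test compound (15–30 μCi) was partitioned between presaturated n-octanol and DPBS (0.1 M, pH 7.4) by vortexing 60 s and centrifuging at 4000 rpm for 2 min. The octanol phase was washed with fresh DPBS three times, then re-partitioned against fresh DPBS in four successive sets. Triplicate aliquots of each phase were gamma-counted. LogP7.4 = log[(octanol counts×20)/DPBS counts].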

Data set [7] concerns FAAH. The note with it: rhesus monkeys; ref [23]; cited from earlier work.
Data set [8] concerns FAAH. The note with it: human studies; ref [23]; cited from earlier work.
Where [9] appears, read: 10 min, blocked: 4 1 mg/kg oral 1 h prior.
The mark [10] stands for this setting: 10 min post injection, baseline.
The mark [11] stands for this setting: 60 min, blocked: 4 1 mg/kg oral 1 h prior.
The mark [12] stands for this setting: 60 min post injection, baseline.
The mark [13] stands for this setting: 90 min, blocked: 4 1 mg/kg oral 1 h prior.
Where [14] appears, read: 90 min, pretreatment with 4 1 mg/kg p.o.
[15] abbreviates: 90 min post injection, baseline.
The mark [16] stands for this setting: biodistribution 90 min, baseline vs blocking.

As to `O=[11C](NC1CCCCC1)Oc1ccc(O)c(-c2ccccc2)c1` [[^11 C]-CURB], the brain uptake result in the data set with FAAH [1] is recorded as “good brain uptake”.

On to `O=C(Nc1cccnn1)N1CCC(=Cc2cccc(Oc3ccc(C(F)(F)F)cn3)c2)CC1` [compound 4], for which the oral bioavailability in data set [2] is reported as 88%. In data set [3], the “selectivity for FAAH relative to other serine hydrolases” value is given as “exquisite selectivity”. On FAAH [4] (p.o. 1.0 mg/kg, ref [20]), the “FAAH inhibition at blocking dose” value is given as “fully inhibit”. The “duration of sustained inhibition of brain FAAH activity, maximal elevations of brain AEA and efficacy in rat models of acute inflammatory pain” value at FAAH [4] (single oral administration 1 mg/kg, ref [15],[20]) is listed as “at least 24 h”.

For `O=C(Nc1cccnn1)N1CCC(=Cc2cccc(Oc3ccc(OCC[18F])cn3)c2)CC1` [[^18F]PF-9811], the “decreased uptake in blocking experiments, hippocampus” value on FAAH [5] (PET, end of 90 min, 4 1 mg/kg p.o. 1 h prior) is given as about 40%. Also, the “PET uptake (SUV), hippocampus and cortex” value at FAAH [5] (baseline, 90 min) is reported as about 0.8 SUV. Besides, at FAAH [6] (setting [9]), the “SUV±standard deviation, Bone” value is on record as 0.332±0.010 SUV; the “SUV±standard deviation, Blood” value is 1.031±0.069 SUV; the “SUV±standard deviation, Brain stem” value was 0.313±0.011 SUV; the “SUV±standard deviation, Cerebellum” value came out at 0.291±0.008 SUV. At FAAH [6] (setting [9]), the “SUV±standard deviation, Cortex” value came out at 0.265±0.014 SUV; the “SUV±standard deviation, Hippocampus” value worked out at 0.282±0.014 SUV; the “SUV±standard deviation, Hypothalamus” value was determined as 0.351±0.024 SUV; the “SUV±standard deviation, Liver” value stood at 7.725±0.701 SUV. Besides, at FAAH [6] (setting [9]), the “SUV±standard deviation, Rest of brain” value is 0.294±0.018 SUV; the “SUV±standard deviation, Striatum” value came out at 0.309±0.028 SUV; the “SUV±standard deviation, Thalamus” value is reported as 0.304±0.020 SUV. At FAAH [6] (setting [10]), the “SUV±standard deviation, Bone” value was found to be 0.180±0.001 SUV; the “SUV±standard deviation, Blood” value turned out to be 0.224±0.070 SUV; the “SUV±standard deviation, Brain stem” value was 0.319±0.029 SUV; the “SUV±standard deviation, Cerebellum” value was determined as 0.666±0.017 SUV. Besides, at FAAH [6] (setting [10]), the “SUV±standard deviation, Cortex” value stood at 0.596±0.030 SUV; the “SUV±standard deviation, Hippocampus” value is recorded as 0.579±0.018 SUV; the “SUV±standard deviation, Hypothalamus” value is reported as 0.410±0.027 SUV; the “SUV±standard deviation, Liver” value is 14.179±3.336 SUV. Besides, at FAAH [6] (setting [10]), the “SUV±standard deviation, Rest of brain” value was 0.471±0.038 SUV; the “SUV±standard deviation, Striatum” value was determined as 0.427±0.021 SUV; the “SUV±standard deviation, Thalamus” value is 0.382±0.051 SUV. On FAAH [6] (setting [11]), the “SUV±standard deviation, Bone” value is 0.391±0.088 SUV; the “SUV±standard deviation, Blood” value worked out at 0.747±0.191 SUV; the “SUV±standard deviation, Brain stem” value is 0.264± 0.076 SUV; the “SUV±standard deviation, Cerebellum” value came out at 0.248± 0.076 SUV. At FAAH [6] (setting [11]), the “SUV±standard deviation, Cortex” value stood at 0.219±0.068 SUV; the “SUV±standard deviation, Hippocampus” value is on record as 0.233±0.076 SUV; the “SUV±standard deviation, Hypothalamus” value was determined as 0.260± 0.088 SUV; the “SUV±standard deviation, Liver” value was found to be 4.488±1.343 SUV. For the same molecule, on FAAH [6] (setting [11]), the “SUV±standard deviation, Rest of brain” value worked out at 0.239±0.071 SUV; the “SUV±standard deviation, Striatum” value is 0.255±0.082 SUV; the “SUV±standard deviation, Thalamus” value was found to be 0.251±0.074 SUV. For the same molecule, on FAAH [6] (setting [12]), the “SUV±standard deviation, Bone” value came out at 0.133±0.058 SUV; the “SUV±standard deviation, Blood” value was found to be 0.063±0.012 SUV; the “SUV±standard deviation, Brain stem” value was 0.331±0.041 SUV; the “SUV±standard deviation, Cerebellum” value worked out at 0.751±0.094 SUV. On FAAH [6] (setting [12]), the “SUV±standard deviation, Cortex” value was 0.674±0.109 SUV; the “SUV±standard deviation, Hippocampus” value was determined as 0.673±0.118 SUV; the “SUV±standard deviation, Hypothalamus” value is recorded as 0.426± 0.045 SUV; the “SUV±standard deviation, Liver” value is recorded as 17.346±4.789 SUV. Further, on FAAH [6] (setting [12]), the “SUV±standard deviation, Rest of brain” value is 0.555±0.081 SUV; the “SUV±standard deviation, Striatum” value is 0.441±0.073 SUV; the “SUV±standard deviation, Thalamus” value was found to be 0.374±0.045 SUV. Besides, at FAAH [6] (setting [13]), the “SUV±standard deviation, Bone” value is 0.472±0.133 SUV; the “SUV±standard deviation, Blood” value came to 0.703±0.117 SUV; the “SUV±standard deviation, Brain stem” value came out at 0.246± 0.050 SUV; the “SUV±standard deviation, Cerebellum” value was determined as 0.249± 0.065 SUV. In addition, at FAAH [6] (setting [13]), the “SUV±standard deviation, Cortex” value was 0.216±0.055 SUV; the “SUV±standard deviation, Hippocampus” value turned out to be 0.234±0.061 SUV; the “SUV±standard deviation, Hypothalamus” value was 0.257±0.079 SUV; the “SUV±standard deviation, Liver” value stood at 4.165±0.664 SUV. On FAAH [6] (setting [13]), the “SUV±standard deviation, Rest of brain” value is 0.231±0.055 SUV; the “SUV±standard deviation, Striatum” value came to 0.240±0.065 SUV; the “SUV±standard deviation, Thalamus” value was 0.238±0.058 SUV. On FAAH [6] (setting [14]), the “increase in signal in the blood on blocking” value worked out at 12 fold and the “reduction of signal in the liver on blocking” value is on record as 74%. In addition, at FAAH [6] (setting [15]), the “SUV±standard deviation, Bone” value worked out at 0.159±0.001 SUV; the “SUV±standard deviation, Blood” value amounted to 0.061±0.009 SUV; the “SUV±standard deviation, Brain stem” value is 0.391± 0.040 SUV; the “SUV±standard deviation, Cerebellum” value was determined as 0.857±0.144 SUV. Besides, on FAAH [6] (setting [15]), the “SUV±standard deviation, Cortex” value is 0.789±0.096 SUV; the “SUV±standard deviation, Hippocampus” value amounted to 0.770±0.126 SUV; the “SUV±standard deviation, Hypothalamus” value was 0.545±0.126 SUV; the “SUV±standard deviation, Liver” value is 16.116±4.670 SUV. On FAAH [6] (setting [15]), the “SUV±standard deviation, Rest of brain” value came to 0.612±0.088 SUV; the “SUV±standard deviation, Striatum” value is listed as 0.573±0.081 SUV; the “SUV±standard deviation, Thalamus” value is reported as 0.544± 0.063 SUV. Besides, on FAAH [6] (setting [16]), the “specific to non-specific binding ratio, cerebellum” value stood at 2.4; the “specific to non-specific binding ratio, cortex” value was determined as 2.6; the “specific to non-specific binding ratio, hippocampus” value is given as 2.3. The “uptake in rat brain (SUV)” value at FAAH [6] (biodistribution, 90 min, baseline) is about 0.8 SUV. At FAAH [6] (rats), the “defluorination (as determined by bone uptake)” value was “minimal”. In addition, the logP7.4 in the data set “log P7.4 measurement” is 3.14±0.02 and 3.14.

For `CN(C)C(=O)[C@H]1C[C@@H]1c1ccc(-c2ncn([11CH3])c2Sc2ccc(Cl)cn2)cc1` [[^11 C]MK-3168], the “brain uptake (PET)” value is listed as “Heterogeneous, specific brain uptake” in the data set on FAAH [7] and “high brain uptake” in the data set with FAAH [8].
